From ChEMBL document CHEMBL2380254, “Optimization of tocotrienols as antiproliferative and antimigratory leads” (Eur J Med Chem, 2013)

How the values were obtained:
Type in all cases: functional
[1] = Growth inhibition of human Hs 578T cells assessed as cell growth at 10 uM after 48 hrs by sulforhodamine B assay; conditions: read-out: Activity
Method in brief: (§1)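 NCI-60 single-dose screen at 10 µM: cells in RPMI 1640 with 5% FBS, preincubated 24 h, then exposed 48 h at 37 °C. TCA fixation (16% final for suspension cells), SRB staining, absorbance 515 nm. Percent growth relative to time-zero and untreated control plates; negative values indicate cell kill.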

[2] = test system: PC-3; experiment: Growth inhibition of human PC3 cells assessed as cell growth at 10 uM after 48 hrs by sulforhodamine B assay; conditions: PC-3, 48 h, read-out: Activity
Method in brief: (§2)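 Single-dose NCI-60 screen: adherent cells in RPMI 1640 with 5% FBS were exposed to 10 µM for 48 h at 37 °C after a 24 h preincubation. They were fixed in situ with cold TCA (10% final), stained with 0.4% SRB in 1% acetic acid, solubilized in 10 mM Tris base, and read at 515 nm. Percent growth was taken relative to time-zero and control plates.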

[3] = test system: UO-31; experiment: Growth inhibition of human UO31 cells assessed as cell growth at 10 uM after 48 hrs by sulforhodamine B assay; conditions: UO-31, 48 h, read-out: Activity
Method in brief: (§3)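 Single-dose NCI-60 test at 10 µM. Cells were grown in RPMI 1640 with 5% FBS and 2 mM L-glutamine, preincubated 24 h, with T0 plates TCA-fixed. Exposure was 48 h at 37 °C, 5% CO2. Cells were fixed with cold TCA (final 10%, 4 °C, 60 min), stained with SRB and read at 515 nm. Percent growth was taken relative to T0 and untreated control; negative values denote cell kill.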

[4] = test system: SN12C; experiment: Growth inhibition of human SN12C cells assessed as cell growth at 10 uM after 48 hrs by sulforhodamine B assay; conditions: read-out: Activity; method in brief: as §3
[5] = test system: LOX IMVI; experiment: Growth inhibition of human LOXIMVI cells assessed as cell growth at 10 uM after 48 hrs by sulforhodamine B assay; conditions: read-out: Activity; method in brief: as §1
[6] = test system: SF-539; experiment: Growth inhibition of human SF539 cells assessed as cell growth at 10 uM after 48 hrs by sulforhodamine B assay; conditions: SF-539, 48 h, read-out: Activity; method in brief: as §2
[7] = test system: SF-295; experiment: Growth inhibition of human SF295 cells assessed as cell growth at 10 uM after 48 hrs by sulforhodamine B assay; conditions: SF-295, 48 h, read-out: Activity; method in brief: as §2
[8] = test system: KM12; experiment: Growth inhibition of human KM12 cells assessed as cell growth at 10 uM after 48 hrs by sulforhodamine B assay; conditions: KM12, 48 h, read-out: Activity; method in brief: as §1
[9] = test system: NCI-H522; experiment: Growth inhibition of human NCI-H522 cells assessed as cell growth at 10 uM after 48 hrs by sulforhodamine B assay; conditions: NCI-H522, 48 h, read-out: Activity; method in brief: as §2
[10] = test system: NCI-H322M; experiment: Growth inhibition of human NCI-H322M cells assessed as cell growth at 10 uM after 48 hrs by sulforhodamine B assay; conditions: read-out: Activity; method in brief: as §2
[11] = test system: NCI-H23; experiment: Growth inhibition of human NCI-H23 cells assessed as cell growth at 10 uM after 48 hrs by sulforhodamine B assay; conditions: NCI-H23, 48 h, read-out: Activity; method in brief: as §2
[12] = test system: MOLT-4; experiment: Growth inhibition of human MOLT4 cells assessed as cell growth at 10 uM after 48 hrs by sulforhodamine B assay; conditions: MOLT-4, 48 h, read-out: Activity
Method in brief: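 Single 10 µM dose applied to suspension cells in RPMI 1640 with 5% FBS and 2 mM L-glutamine for 48 h at 37 °C. Settled cells were fixed with 80% TCA (16% final), stained with SRB, and read at 515 nm. Percent growth was calculated against time-zero and untreated control optical densities.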

[13] = test system: K562; experiment: Growth inhibition of human K562 cells assessed as cell growth at 10 uM after 48 hrs by sulforhodamine B assay; conditions: K562, 48 h, read-out: Activity; method in brief: as §1
[14] = test system: MDA-MB-468; experiment: Growth inhibition of human MDA-MB-468 cells after 48 hrs by sulforhodamine B assay; conditions: MDA-MB-468, 48 h
Method in brief: (§4)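 NCI-60 panel cells grown in RPMI 1640 with 5% FBS and 2 mM L-glutamine, seeded at 5000–40,000 cells/well and preincubated 24 h. Five 10-fold dilutions (0.001–100 µM) from DMSO stocks were added for 48 h at 37 °C. Adherent cells were fixed with cold TCA (10% final) for 60 min at 4 °C, stained with 0.4% SRB, and read at 515 nm. GI50 was set where 100×(T−T0)/(C−T0)=50.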

[15] = test system: T47D; experiment: Growth inhibition of human T47D cells after 48 hrs by sulforhodamine B assay
Method in brief: (§5)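 NCI-60 five-dose screen. Cells were grown in RPMI 1640 with 5% FBS and 2 mM L-glutamine, plated at 5000–40,000 cells/well and incubated 24 h before dosing, with T0 plates TCA-fixed. DMSO stocks were diluted to doses of […] and exposed 48 h at 37 °C, 5% CO2. Cells were fixed with cold TCA (final 10%, 60 min, 4 °C), stained with 0.4% SRB in 1% acetic acid for 10 min, solubilized in 10 mM trizma base and read at 515 nm. GI50 is where 100×(T−T0)/(C−T0)=50.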

[16] = test system: BT-549; experiment: Growth inhibition of human BT549 cells after 48 hrs by sulforhodamine B assay; conditions: BT-549, 48 h
Method in brief: (§6)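 NCI-60 screen: cells in RPMI 1640 with 5% FBS and 2 mM glutamine, 5000–40,000 cells/well, preincubated 24 h. Five concentrations (10-fold dilutions; 100 to 0.001 µM) applied for 48 h at 37 °C. TCA fixation, SRB stain, absorbance at 515 nm. Time-zero plates included; GI50 where 100×(T−T0)/(C−T0)=50.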

[17] = test system: DU-145; experiment: Growth inhibition of human DU145 cells after 48 hrs by sulforhodamine B assay; conditions: DU-145, 48 h; method in brief: as §6
[18] = test system: PC-3; experiment: Growth inhibition of human PC3 cells after 48 hrs by sulforhodamine B assay; conditions: PC-3, 48 h; method in brief: as §4
[19] = test system: RXF 393; experiment: Growth inhibition of human RXF393 cells after 48 hrs by sulforhodamine B assay; conditions: RXF 393, 48 h; method in brief: as §4
[20] = test system: SN12C; experiment: Growth inhibition of human SN12C cells after 48 hrs by sulforhodamine B assay; method in brief: as §5
[21] = test system: OVCAR-4; experiment: Growth inhibition of human OVCAR4 cells after 48 hrs by sulforhodamine B assay; conditions: OVCAR-4, 48 h; method in brief: as §4
[22] = Growth inhibition of human HCC2998 cells after 48 hrs by sulforhodamine B assay; conditions: HCC 2998, 48 h; method in brief: as §6
[23] = test system: NCI-H522; experiment: Growth inhibition of human NCI-H522 cells after 48 hrs by sulforhodamine B assay; conditions: NCI-H522, 48 h; method in brief: as §4
[24] = test system: NCI-H322M; experiment: Growth inhibition of human NCI-H322M cells after 48 hrs by sulforhodamine B assay; method in brief: as §4
[25] = test system: NCI-H23; experiment: Growth inhibition of human NCI-H23 cells after 48 hrs by sulforhodamine B assay; conditions: NCI-H23, 48 h; method in brief: as §4
[26] = test system: HOP-92; experiment: Growth inhibition of human HOP92 cells after 48 hrs by sulforhodamine B assay; conditions: HOP-92, 48 h; method in brief: as §6

| SMILES | growth at 10 µM [1] | growth at 10 µM [2] | growth at 10 µM [3] | growth at 10 µM [4] | growth at 10 µM [5] | growth at 10 µM [6] | growth at 10 µM [7] | growth at 10 µM [8] | growth at 10 µM [9] | growth at 10 µM [10] | growth at 10 µM [11] | growth at 10 µM [12] | growth at 10 µM [13] | GI50 [14] | GI50 [15] | GI50 [16] | GI50 [17] | GI50 [18] | GI50 [19] | GI50 [20] | further results |
| --- | --- | --- | --- | --- | --- | --- | --- | --- | --- | --- | --- | --- | --- | --- | --- | --- | --- | --- | --- | --- | --- |
| CC(C)=CCC/C(C)=C/CC/C(C)=C/CC[C@]1(C)CCc2cc(O)c(C)c(C)c2O1 [GAMMA-TOCOTRIENOL] | 102% | 96.6% | 64.1% | 96% | 90% | 101% | 105% | 107% | 68.8% | 95.2% | 92.8% | 84.3% | 85% |  |  |  |  |  |  |  |  |
| COc1ccc(CCN2COc3c(C)c(C)c4c(c3C2)CC[C@@](C)(CC/C=C(\C)CC/C=C(\C)CCC=C(C)C)O4)cc1OC | 198% | 94.3% | 76.2% | 87.3% | 98.6% | 103% | 108% | 96.4% | 98.6% | 101% | 102% | 76% | 78.3% |  |  |  |  |  |  |  |  |
| CC(C)=CCC/C(C)=C/CC/C(C)=C/CC[C@]1(C)CCc2c3c(c(C)c(C)c2O1)OCN(CCCCCCCCCCO)C3 | 96.5% | 84.3% | 71.7% | 99.4% | 93.6% | 97.6% | 111% | 89.1% |  | 101% | 90.9% | 79.5% | 77.6% |  |  |  |  |  |  |  |  |
| CC(C)=CCC/C(C)=C/CC/C(C)=C/CC[C@]1(C)CCc2c3c(cc(C)c2O1)OCN(CCCCCCCCO)C3 | 12% |  | -91.5% | -70.7% | -86.9% | -94.4% | -83.8% | -88.1% | -81.6% | -76.3% | -20.7% | -58.6% |  | 591 nM | 3940 nM | 5690 nM | 1080 nM | 1510 nM | 551 nM | 1540 nM | GI50 [21]: 585 nM; GI50 [22]: 583 nM; GI50 [23]: 3750 nM; GI50 [24]: 5130 nM; GI50 [25]: 4400 nM; GI50 [26]: 1840 nM |
| CC(C)=CCC/C(C)=C/CC/C(C)=C/CC[C@]1(C)CCc2c3c(c(C)c(C)c2O1)OCN(CCCCCCO)C3 | 90.4% | 51% | 42.7% | 66.5% | -88.4% | 66.1% | 61.7% | 7.87% | 68.3% | 69.5% | 47% | -18.4% |  | 2610 nM | 2840 nM | 4180 nM | 2960 nM | 2520 nM | 2300 nM | 2500 nM | GI50 [21]: 2490 nM; GI50 [22]: 2620 nM; GI50 [23]: 3450 nM; GI50 [24]: 2710 nM; GI50 [25]: 2840 nM; GI50 [26]: 1890 nM |
